# From ChEMBL document CHEMBL3217582, “Design of symmetrical and nonsymmetrical N,N-dimethylaminopyridine derivatives as highly potent choline kinase alpha inhibitors” (Medchemcomm, 2013)
# The source made the active and inactive calls. The rule behind the calls is not given here.
# Key:
# [1] = tested on: A549; assay: Growth inhibition of human A549 cells overexpressing CHKA2 after 72 hrs by sulforhodamine assay; type: functional; details: A549, 72 h
# How it was run: (§1)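 A549 (DMEM) or HCT-116 (RPMI-1640) cells in 10% FCS, 37°C, 5% CO2. Cells treated 24 h after seeding with 9 inhibitor concentrations, six replicates, for 72 h. Fixed with 10% TCA, stained with 0.4% SRB, read at 540 nm. GI50 from variable-slope sigmoidal fit of percent-of-control curves.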
# [2] = tested on: HCT-116; assay: Growth inhibition of human HCT116 cells overexpressing CHKA2 after 72 hrs by sulforhodamine assay; type: functional; details: HCT-116, 72 h; how it was run: as §1
# [3] = organism: Homo sapiens; assay: Mixed inhibition of recombinant delta49N CHKA2 (unknown origin) using choline as substrate by Lineweaver-burk plot analysis in presence of ATP
# [4] = Inhibition of recombinant delta49N CHKA2 (unknown origin) assessed as ADP formation using choline as substrate by enzyme coupled assay; design: species or system Homo sapiens
# How it was run: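 Δ49N CHKA2 (20 ng) with 72 µM choline and 450 µM ATP (both at KM) in 100 mM Tris pH 7.5, 100 mM KCl, 10 mM MgCl2. Coupled system: 500 µM PEP, pyruvate kinase, LDH, 250 µM NADH. Inhibitor at varying concentrations. ADP formation followed as NADH loss at 340 nm. IC50 from variable-slope sigmoidal least-squares fit.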
# [5] = target: T1, Choline kinase alpha (Homo sapiens, UniProt P35790); assay: Inhibition of CHKA in human HCT116 cells assessed as [3H]phosphocholine formation using [3H]choline chloride as substrate at 2.4 +/-1 uM incubated for 1 hr prior to substrate addition measured after 1 hr by scintillation counting analysis; type: cell-based; details: HCT-116
# How it was run: (§2)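 HCT-116 cells pretreated 1 h with 0.16, 0.8, 4, 20 or 100 µM inhibitor. Then pulsed 1 h with [3H]choline chloride (0.5 µCi/mL). Cells washed in cold PBS and extracted with methanol/chloroform. Choline removed with tetraphenylborate in heptan-4-one. Aqueous phosphocholine counted by liquid scintillation and compared with untreated controls.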
# Target sequence in this assay (P35790 whole entry, looked up): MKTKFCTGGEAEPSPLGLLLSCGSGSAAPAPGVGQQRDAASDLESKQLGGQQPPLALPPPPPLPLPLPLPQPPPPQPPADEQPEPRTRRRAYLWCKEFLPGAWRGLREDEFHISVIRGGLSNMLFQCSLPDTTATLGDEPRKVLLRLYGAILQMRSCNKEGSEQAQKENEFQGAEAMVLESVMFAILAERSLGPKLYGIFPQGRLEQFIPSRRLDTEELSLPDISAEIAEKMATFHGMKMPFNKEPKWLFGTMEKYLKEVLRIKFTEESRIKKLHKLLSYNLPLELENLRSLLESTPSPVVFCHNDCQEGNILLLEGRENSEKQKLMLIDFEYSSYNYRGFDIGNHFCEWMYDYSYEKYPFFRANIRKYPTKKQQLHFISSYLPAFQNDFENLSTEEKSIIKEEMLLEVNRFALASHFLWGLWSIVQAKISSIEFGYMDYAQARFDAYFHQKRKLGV
# [6] = target: T1, Choline kinase alpha; assay: Inhibition of CHKA in human HCT116 cells assessed as [3H]phosphocholine formation using [3H]choline chloride as substrate at 6.5 +/-4 uM incubated for 1 hr prior to substrate addition measured after 1 hr by scintillation counting analysis; type: cell-based; details: HCT-116; how it was run: as §2
# Target sequence in this assay (P35790 whole entry, looked up): as above
# [7] = target: T1, Choline kinase alpha; assay: Inhibition of CHKA in human HCT116 cells assessed as [3H]phosphocholine formation using [3H]choline chloride as substrate incubated for 1 hr prior to substrate addition measured after 1 hr by scintillation counting analysis; type: cell-based, HCT-116; details: for inhibition: HCT-116; how it was run: as §2
# [8] = organism: Homo sapiens; assay: Competitive inhibition of recombinant delta49N CHKA2 (unknown origin) using 72 uM choline as substrate by Lineweaver-burk plot analysis in presence of 10 uM to 5 mM ATP
# [9] = organism: Homo sapiens; assay: Competitive inhibition of recombinant delta49N CHKA2 (unknown origin) using 40 uM to 20 mM choline as substrate by Lineweaver-burk plot analysis in presence of 450 uM ATP
Structure (SMILES),GI50 [1],GI50 [2],inhibition [3],IC50 [4],inhibition [5],inhibition [6],EC50 [7],inhibition [7],inhibition [8],inhibition [9]
CN(C)c1cc[n+](CCCCCCCCCCCCn2cnc3c(N)ncnc32)cc1,5.3 µM,4.1 µM,Active,0.8 µM,,,,,,
CN(C)c1cc[n+](CCOCCOCCOCC[n+]2ccc(N(C)C)cc2)cc1,,> 1000 µM,,,,,,,,
CN(C)c1cc[n+](CCCCCCCCC[n+]2ccc(N(C)C)cc2)cc1,4 µM,2.6 µM,,1.3 µM,,,,,,
CN(C)c1cc[n+](CCOCCOCCOCCn2cnc3ccccc32)cc1,,> 1000 µM,,,,,,,,
CN(C)c1cc[n+](CCCCCCCCCC[n+]2ccc(N(C)C)cc2)cc1,4.2 µM,2.8 µM,,0.67 µM,,,,,,
CN(C)c1cc[n+](CCCCCCCC[n+]2ccc(N(C)C)cc2)cc1,3.3 µM,2.5 µM,,2.7 µM,,,,,,

# The next compounds have a lower GI50 [2] than those just listed; values first:
GI50 [1],GI50 [2],inhibition [3],IC50 [4],inhibition [5],inhibition [6],EC50 [7],inhibition [7],inhibition [8],inhibition [9],Structure (SMILES)
1.6 µM,2 µM,,0.29 µM,,,,,,,CN(C)c1cc[n+](CCCCCCCCCCC[n+]2ccc(N(C)C)cc2)cc1
1.3 µM,0.69 µM,,5.1 µM,,,,,,,CN(C)c1cc[n+](CCCCCCCCCCCCn2cnc3ccccc32)cc1
0.38 µM,0.64 µM,,0.27 µM,> 75%,> 75%,1.3 µM,Dose-dependent effect,inactive,Active,CN(C)c1cc[n+](CCCCCCCCCCCC[n+]2ccc(N(C)C)cc2)cc1
0.33 µM,0.29 µM,,0.15 µM,> 75%,> 75%,0.52 µM,Dose-dependent effect,,,CN(C)c1cc[n+](CCCCCCCCCCCCCC[n+]2ccc(N(C)C)cc2)cc1
